Values after ≈ are worked out from the molar mass of the structure shown.
What was measured:
Staphylococcus aureus = test: Antibacterial activity against Staphylococcus aureus at 50 to 100 uM after 24 hrs by well diffusion method; format: functional
In short: (§1)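 Nutrient agar plates with 10 mm wells cut by cork borer; 24-h subcultured bacteria swabbed on. Compounds dissolved in chloroform, 50 to 100 μM added to wells, gentamycin as standard. Incubated 24 h at 24–28 °C; inhibition zone diameter measured and converted to percent inhibition.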

Pseudomonas aeruginosa = test: Antibacterial activity against Pseudomonas aeruginosa at 50 to 100 uM after 24 hrs by well diffusion method; format: functional; in short: as §1
Salmonella typhi = test: Antibacterial activity against Salmonella typhi at 50 to 100 uM after 24 hrs by well diffusion method; format: functional; in short: as §1
Escherichia coli = test: Antibacterial activity against Escherichia coli at 50 to 100 uM after 24 hrs by well diffusion method; format: functional; in short: as §1
[1] = tested on: Mycobacterium tuberculosis; test: Antitubercular activity against Mycobacterium tuberculosis H37Rv by MABA assay; format: functional
In short: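 Actives re-tested at lower concentrations against H37Rv (ATCC 27294) in BACTEC 12B medium by Microplate Alamar Blue Assay. MIC taken as lowest concentration giving […] fluorescence reduction versus controls; rifampin reference.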

[2] = Cytotoxicity against Vero-C1008 cells at 6.25 to 50 ug/mL by neutral red uptake assay; format: cell-based; details: chlorocebus sabaeus
In short: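 Vero-C-1008 cells exposed to 6.25 to 50 μg/mL compound; viability read by neutral red uptake.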

Row | Compound | inhibition (Staphylococcus aureus) [%] | inhibition (Pseudomonas aeruginosa) [%] | inhibition (Salmonella typhi; Salmonella enterica subsp. enterica serovar Typhi) [%] | inhibition (Escherichia coli) [%] | MIC [1] [µg/mL] | inhibition zone (Staphylococcus aureus) [mm] | inhibition zone (Pseudomonas aeruginosa) [mm] | Inhibition (Salmonella typhi) | inhibition zone (Escherichia coli) [mm] | Activity [2]
1 | GENTAMICIN | 34 | 35 | 30 | 31 | – | – | – | – | – | –
2 | O=C(Nc1nc(Cc2nnc(SCSc3nnc(Cc4csc(NC(=O)c5ccccc5)n4)n3NC(=O)c3cccc([N+](=O)[O-])c3)n2NC(=O)c2cccc([N+](=O)[O-])c2)cs1)c1ccccc1 | – | – | – | – | < 6.25 | 26 | 24 | 19 | 24 | Non-toxic
3 | O=C(CCl)NNC(=O)CSc1nnc(Cc2csc(NC(=O)CCl)n2)n1NC(=O)c1ccc(Cl)cc1 | – | – | – | – | < 6.25 | 24 | – | – | 18 | Non-toxic
4 | O=C(Nc1nc(Cc2nnc(SCSc3nnc(Cc4csc(NC(=O)c5ccccc5)n4)n3NC(=O)c3ccc(Cl)cc3)n2NC(=O)c2ccc(Cl)cc2)cs1)c1ccccc1 | – | – | – | – | < 6.25 | 29 | 27 | 12 | 20 | Non-toxic
5 | COC(=O)CSc1nnc(Cc2csc(NC(=O)c3ccccc3)n2)n1NC(=O)c1ccc(Cl)cc1 | – | – | – | – | < 6.25 | 22 | 22 | 16 | 20 | Non-toxic
6 | CO[C@H]1/C=C/O[C@@]2(C)Oc3c(C)c(O)c4c(O)c(c(/C=N/N5CCN(C)CC5)c(O)c4c3C2=O)NC(=O)/C(C)=C\C=C\[C@H](C)[C@H](O)[C@@H](C)[C@@H](O)[C@@H](C)[C@H](OC(C)=O)[C@@H]1C [RIFAMPIN] | – | – | – | – | 0.015 (≈ 0.0182 µM) | – | – | – | – | –
7 | Nn1c(S)nnc1Cc1csc(NCCC(=O)O)n1 | – | – | – | – | < 6.25 | 25 | 22 | 16 | 20 | Non-toxic
8 | CC(=O)Nc1nc(Cc2nnc(SCC#N)n2NC(=O)c2cccc([N+](=O)[O-])c2)cs1 | – | – | – | – | < 6.25 | 22 | 26 | 21 | 20 | Non-toxic
9 | CC(=O)NNC(=O)CSc1nnc(Cc2csc(NC(=O)CCl)n2)n1NC(=O)c1ccc(Cl)cc1 | – | – | – | – | < 6.25 | 25 | 21 | 22 | 24 | Non-toxic
10 | CC(=O)Nc1nc(Cc2nnc(SCC(=O)NNC(=O)c3ccccc3)n2NC(=O)c2ccc(Cl)cc2)cs1 | – | – | – | – | < 6.25 | 28 | 22 | 17 | 20 | Non-toxic
11 | O=C(O)CCNc1nc(Cc2nnc(SCSc3nnc(Cc4csc(NCCC(=O)O)n4)n3NC(=O)c3cccc([N+](=O)[O-])c3)n2NC(=O)c2cccc([N+](=O)[O-])c2)cs1 | – | – | – | – | < 6.25 | 25 | 26 | 18 | 21 | Non-toxic
12 | COC(=O)CSc1nnc(Cc2csc(NCCC(=O)O)n2)n1NC(=O)c1cccc([N+](=O)[O-])c1 | – | – | – | – | < 6.25 | 22 | 22 | 20 | – | Non-toxic
13 | CC(=O)Nc1nc(Cc2nnc(SCc3nnc(S)n3N)n2NC(=O)c2ccc(Cl)cc2)cs1 | – | – | – | – | < 6.25 | 28 | 21 | 18 | 23 | Non-toxic
14 | O=C(O)CCNc1nc(Cc2nnc(SCC(=O)NNC(=O)CCl)n2NC(=O)c2ccc(Cl)cc2)cs1 | – | – | – | – | < 6.25 | – | – | – | – | Non-toxic
15 | Nn1c(S)nnc1CSc1nnc(Cc2csc(NCCC(=O)O)n2)n1NC(=O)c1cccc([N+](=O)[O-])c1 | – | – | – | – | < 6.25 | 26 | 28 | 18 | 17 | Non-toxic
16 | CC(=O)Nc1nc(Cc2nnc(SCC(=O)NNC(=O)CCl)n2NC(=O)c2cccc([N+](=O)[O-])c2)cs1 | – | – | – | – | < 6.25 | 12 | 18 | 14 | 18 | Non-toxic
17 | O=C(CCl)NNC(=O)CSc1nnc(Cc2csc(NC(=O)c3ccccc3)n2)n1NC(=O)c1ccc(Cl)cc1 | – | – | – | – | < 6.25 | 26 | 23 | 22 | 19 | Non-toxic
18 | CC(=O)Nc1nc(Cc2nnc(SCC(=O)NNC(=O)CCl)n2NC(=O)c2ccc(Cl)cc2)cs1 | – | – | – | – | < 6.25 | 25 | 20 | 20 | 18 | Non-toxic

Row | Compound | inhibition (Staphylococcus aureus) [%] | inhibition (Pseudomonas aeruginosa) [%] | inhibition (Salmonella typhi; Salmonella enterica subsp. enterica serovar Typhi) [%] | inhibition (Escherichia coli) [%] | MIC [1] [µg/mL] | inhibition zone (Staphylococcus aureus) [mm] | inhibition zone (Pseudomonas aeruginosa) [mm] | Inhibition (Salmonella typhi) | inhibition zone (Escherichia coli) [mm] | Activity [2]
19 | O=C(O)CCNc1nc(Cc2nnc(SCC(=O)NNC(=O)c3ccccc3)n2NC(=O)c2ccc(Cl)cc2)cs1 | – | – | – | – | < 6.25 | 18 | 25 | 23 | 19 | Non-toxic
20 | COC(=O)CSc1nnc(Cc2csc(NC(C)=O)n2)n1NC(=O)c1cccc([N+](=O)[O-])c1 | – | – | – | – | < 6.25 | 24 | 22 | 18 | 20 | Non-toxic
21 | NNC(=O)CSc1nnc(Cc2csc(NCCC(=O)O)n2)n1NC(=O)c1cccc([N+](=O)[O-])c1 | – | – | – | – | < 6.25 | 24 | 28 | 21 | 16 | Non-toxic
22 | O=C(O)CCNc1nc(Cc2nnc(SCC(=O)NNC(=O)CCl)n2NC(=O)c2cccc([N+](=O)[O-])c2)cs1 | – | – | – | – | < 6.25 | 24 | 26 | 24 | 24 | Non-toxic
23 | Nn1c(S)nnc1CSc1nnc(Cc2csc(NC(=O)c3ccccc3)n2)n1NC(=O)c1ccc(Cl)cc1 | – | – | – | – | < 6.25 | 26 | 19 | 19 | 20 | Non-toxic
24 | O=C(CSc1nnc(Cc2csc(NC(=O)CCl)n2)n1NC(=O)c1cccc([N+](=O)[O-])c1)NNC(=O)c1ccccc1 | – | – | – | – | < 6.25 | 21 | 18 | 18 | 10 | Non-toxic
25 | O=C(CSc1nnc(Cc2csc(NC(=O)c3ccccc3)n2)n1NC(=O)c1ccc(Cl)cc1)NNC(=O)c1ccccc1 | – | – | – | – | < 6.25 | 19 | 24 | 18 | 18 | Non-toxic
26 | CC(=O)NNC(=O)CSc1nnc(Cc2csc(NC(C)=O)n2)n1NC(=O)c1cccc([N+](=O)[O-])c1 | – | – | – | – | < 6.25 | 33 | 34 | 29 | 30 | Non-toxic
27 | O=C(CCl)Nc1nc(Cc2nnc(SCSc3nnc(Cc4csc(NC(=O)CCl)n4)n3NC(=O)c3ccc(Cl)cc3)n2NC(=O)c2ccc(Cl)cc2)cs1 | – | – | – | – | < 6.25 | 23 | 28 | 18 | 29 | Non-toxic
28 | CC(=O)Nc1nc(Cc2nnc(SCc3nnc(S)n3N)n2NC(=O)c2cccc([N+](=O)[O-])c2)cs1 | – | – | – | – | < 6.25 | 18 | 13 | 18 | 21 | Non-toxic
29 | O=C(O)CCNc1nc(Cc2nnc(SCSc3nnc(Cc4csc(NCCC(=O)O)n4)n3NC(=O)c3ccc(Cl)cc3)n2NC(=O)c2ccc(Cl)cc2)cs1 | – | – | – | – | < 6.25 | 21 | 29 | 20 | 22 | Non-toxic
30 | CC(=O)Nc1nc(Cc2nnc(SCC(=O)NNC(=O)c3ccccc3)n2NC(=O)c2cccc([N+](=O)[O-])c2)cs1 | – | – | – | – | < 6.25 | 32 | 30 | 27 | 30 | Non-toxic
31 | COC(=O)CSc1nnc(Cc2csc(NCCC(=O)O)n2)n1NC(=O)c1ccc(Cl)cc1 | – | – | – | – | < 6.25 | 26 | 24 | 18 | 22 | Non-toxic
32 | NNC(=O)CSc1nnc(Cc2csc(NCCC(=O)O)n2)n1NC(=O)c1ccc(Cl)cc1 | – | – | – | – | < 6.25 | 23 | 26 | 22 | 18 | Non-toxic
33 | CC(=O)NNC(=O)CSc1nnc(Cc2csc(NC(=O)c3ccccc3)n2)n1NC(=O)c1ccc(Cl)cc1 | – | – | – | – | < 6.25 | 26 | 24 | 19 | 21 | Non-toxic
34 | Nn1c(S)nnc1CSc1nnc(Cc2csc(NCCC(=O)O)n2)n1NC(=O)c1ccc(Cl)cc1 | – | – | – | – | < 6.25 | 21 | 24 | 23 | 19 | Non-toxic
35 | Nn1c(S)nnc1Cc1csc(NC(=O)CCl)n1 | – | – | – | – | – | 18 | 17 | 12 | 14 | Non-toxic

Reference: ChEMBL document CHEMBL1148007, “Synthesis of new S-derivatives of clubbed triazolyl thiazole as anti-Mycobacterium tuberculosis agents” (Bioorg Med Chem, 2007)
